Screens from PubChem BioAssay.
STAT3 act: activators of IL-6 induced STAT3 signaling. U3A cells, IL-6 STAT3-luciferase reporter, luminescence; 100% = signal with IL-6 EC80 alone. activation (% of control), % at 5.6 µM. 190,000 tested, 0.91% active;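 active = activation above the screen-wide mean of compound activation plus 3 SD, cut at about 130% in these data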
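Test system: STAT3-luciferase reporter U3A cells; Detection: reporter luminescence signal; Times: 1 h compound pre-exposure, 6 h IL-6 stimulation, 37 °C; Benchmarks: IL-6-only high control; Also added: IL-6 stimulus at 33 ng/mL final.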
STAT1 blocker: STAT1 signaling inhibition; AID 920; inhibition, % at 5.5 µM; 200,000 tested, 0.35% active; NIH 3T3 STAT1-luciferase reporter, IFN-gamma, luminescence;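 active = inhibition above a set limit, the mean inhibition across all tested compounds plus 3 SD, cut at about 34% in these data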
HSP90 inh: inhibitors of HSP90 luciferase refolding in rabbit reticulocyte lysate. luciferase refolding luminescence, 3 h. inhibition, % at 5.6 µM. 290,000 tested, 0.91% active;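 active = inhibition above the screen-wide mean plus 3 SD, computed separately per campaign, cut at about 16% in these data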;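 also: inhibitors lower the luminescence because luciferase stays unfolded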
STAT3 blocker: reduces IL-6 driven STAT3 reporter signal | 190,000 tested, 0.89% active | AID 862 | inhibition, % at 5.5 µM | U3A cells, IL-6 STAT3-luciferase reporter, luminescence; host cell line lacks STAT1;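 active = inhibition above the mean inhibition across all screened compounds plus 3 SD, cut at about 44% in these data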
PPC-1+TRAIL kill: PPC-1 cancer cell killing with TRAIL present; PPC-1 cells + TRAIL, ATPLite viability luminescence; cell killing (% activity), % at 4 µM or 5 µM; 220,000 tested, 0.41% active; AID 1443;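 active = cell killing above 50% in the first pass at 4 µM, then a duplicate retest at 5 µM averaging 50% or more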
C8 TRAIL sens: caspase-8 TRAIL sensitization. inhibition (viability loss, TRAIL sensitization), % at 10 µM. 360,000 tested, 1% active. NB7+C8 cells + TRAIL, ATPlite viability luminescence;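 active = compounds causing at least 50% loss of cell viability in the single-dose screen, relative to plate controls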
Each line names hits and unclear results; the compound was inactive in the other large screens. Sampled rows, rich in hits. Any-hit rate of the full collection: about 2.3%.

Nc1ccc2ccccc2c1N=Nc1ccccc1	none (no result: STAT3 act, STAT1 blocker, HSP90 inh, STAT3 blocker, PPC-1+TRAIL kill)
O=C1c2cccc(NCCNCCO)c2C(=O)c2cccc(NCCNCCO)c21	C8 TRAIL sens 64 (no result: STAT3 act, STAT1 blocker, HSP90 inh, STAT3 blocker, PPC-1+TRAIL kill)
COC(=O)c1ccc2c(c1)C(C)(C)C(/C=C/c1ccc(O)cc1)=[N+]2C	C8 TRAIL sens 51.5
Cc1ccc(NC(=O)c2cc(N3C(=O)C=CC3=O)ccc2N2CCOCC2)cc1	none
O=C(Nc1ccc(-c2cn3ccccc3n2)cc1)c1ccco1	PPC-1+TRAIL kill 73.3, C8 TRAIL sens 71.4
N#Cc1c2c(c(N3CCN(c4ccccn4)CC3)n3c1nc1ccccc13)CCC2	none (no result: C8 TRAIL sens)
O=C(c1ccccc1)c1ccc(Oc2ncccn2)cc1	none
Cc1ccc(/C(N)=N/OC(=O)c2cccc(Cn3cc(C(F)(F)F)ccc3=O)c2)cc1	C8 TRAIL sens 81 (no result: STAT3 act, STAT1 blocker, STAT3 blocker)
CSC(=Nc1ccccc1)N=C(SCc1ccccc1)N(C)C	C8 TRAIL sens 91 (no result: STAT3 act, STAT1 blocker, HSP90 inh, STAT3 blocker, PPC-1+TRAIL kill)
CCOC(=O)c1c(CSC(=N)N)n(-c2ccc(Br)cc2)c2cc(Br)c(OC(C)=O)cc12	none
COc1ccc(-c2cc(=O)c3ccccc3s2)cc1	C8 TRAIL sens 53.7
CC1(C)N=C(N)N=C(N)N1c1cccc(CN)c1	none (no result: STAT3 act, STAT1 blocker, STAT3 blocker)
COc1ccc(-c2ccc(NC(=O)c3ccco3)cc2)nn1	C8 TRAIL sens 83.4 (no result: STAT3 act, STAT1 blocker, HSP90 inh, STAT3 blocker, PPC-1+TRAIL kill)
C=C1CC2(CC(c3ccccc3)OC(c3ccccc3)C2)OC1=O (stereo not given)	C8 TRAIL sens 64.2 (no result: STAT3 act, STAT1 blocker, HSP90 inh, STAT3 blocker, PPC-1+TRAIL kill)
CC1(C)N=C(N)N=C(N)N1c1ccc(Oc2ccc(Cl)cc2)c(Cl)c1	C8 TRAIL sens 58 (no result: STAT3 act, STAT1 blocker, STAT3 blocker, PPC-1+TRAIL kill)
Cc1ccc(-n2ncc3c(=O)n(-c4ccc(C)c(C)c4)c(C)nc32)cc1	none
C(=C\c1nccc2c1[nH]c1ccccc12)/c1ccccc1	none (no result: STAT3 act, STAT1 blocker, STAT3 blocker)
Oc1[nH]c(N=C2N=c3ccccc3=N2)c2ccccc12	C8 TRAIL sens 65.1 (no result: STAT3 act, STAT1 blocker, STAT3 blocker)
COc1ccc(/C=N/NC(=O)CSCC(=O)Nc2ccccc2)cc1OC	none
Cc1ccccc1C(=O)NC(=S)NCCC1=CCCCC1	none
O=C(CCl)N(Cc1ccccc1)c1ccccc1	C8 TRAIL sens 96.0
CCC(Sc1nc(N)c(NC(=O)c2ccco2)c(=O)[nH]1)C(=O)O (stereo not given)	none (no result: STAT3 act, STAT1 blocker, STAT3 blocker, PPC-1+TRAIL kill)
O=C(CCc1nnc2n(Cc3ccc(Cl)cc3)c(=O)c3ccccc3n12)NCCCN1CCOCC1	none (no result: STAT3 act, STAT1 blocker, STAT3 blocker, PPC-1+TRAIL kill)
O=C(Cn1c(O)c(/C=C2\C=Nc3ccccc32)sc1=O)N1CCOCC1	STAT3 act 134
CCCCCCCCCCCCCCCC[n+]1ccc(C(N)=O)cc1	C8 TRAIL sens 71.2
COC(=O)C1=C(C)NC(C)=C(C(=O)OC)C1c1ccc2ccccc2n1	none
COc1cc(/C=N/NC(=S)Nc2cccc(C(=O)O)c2)ccc1O	STAT1 blocker 71, STAT3 blocker 97
CCCCNC(=O)CCSc1nc2nc(C)cc(C)n2n1	none
O=c1cc(COc2ncnc3ccccc23)nc2sccn12	none (no result: STAT3 act, STAT1 blocker, STAT3 blocker)
CCCCSc1nnc(-c2cc3c(C(F)(F)F)nn(C)c3s2)n1C	none
O=C(NC1CCN(C(=O)NC2CCCCC2)CC1)c1cccc(F)c1	none (no result: STAT3 act, STAT1 blocker, STAT3 blocker, PPC-1+TRAIL kill)
CC1(C)N=C(N)N=C(N)N1c1ccc(CCCCc2ccccc2)cc1	C8 TRAIL sens 65 (no result: STAT3 act, STAT1 blocker, HSP90 inh, STAT3 blocker, PPC-1+TRAIL kill)
CCOc1ccc(-n2c(C)nc3c(cnn3-c3ccc(Cl)cc3)c2=O)cc1	none
COc1cccc(C(=O)Nc2nnc(SCC(=O)Nc3ccc(NC(C)=O)cc3)s2)c1	C8 TRAIL sens 67.7 (no result: STAT3 act, STAT1 blocker, STAT3 blocker, PPC-1+TRAIL kill)
CCCCCc1ccc(OCCC[n+]2ccccc2)c(CCCCC)c1	none (no result: STAT3 act, STAT1 blocker, STAT3 blocker)
CC1(C(=O)NS(=O)(=O)c2cccc(Cl)c2)CCN1C(=O)CC1CCCC1 (stereo not given)	none (no result: STAT3 act, STAT1 blocker, HSP90 inh, STAT3 blocker, PPC-1+TRAIL kill)
O=C(C1=C(c2ccccc2)C(=O)c2ccccc2C1=O)c1ccccc1	HSP90 inh 74.1
Cc1c(C(=O)Nc2ccccc2[N+](=O)[O-])csc1-c1ccccc1	C8 TRAIL sens 65.8
O=C(COC(=O)c1n[nH]c2ccccc12)NC(=O)NC12CC3CC(CC(C3)C1)C2	C8 TRAIL sens 57
CC(C)CC1c2[nH]c3ccccc3c2CCN1CCCn1cccn1 (stereo not given)	STAT3 act 133
